Test [1] has as its target Opioid receptors; mu & kappa (Homo sapiens) (UniProt P41145+P35372). As to the kind of experiment: Ki ratio measured as the ke values of mu receptor/kappa receptor from guinea pig brain membranes.
Test [2] concerns the target T1, Kappa-type opioid receptor (Cavia porcellus, UniProt P41144). The test can be described thus: Binding affinity against Opioid receptor kappa 1 was measured in the guinea pig brain membranes using [3H]EK in the presence of 1 uM unlabeled DAMGO as radioligand. The test is classed as cell membranes, Membrane. The method, boiled down:
(§1)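 Guinea pig brain membranes, using a modified version of a published method. μ sites were labelled with [³H]DAMGO. κ sites were labelled with [³H]EK plus 1 μM unlabeled DAMGO. δ sites were labelled with [³H]DADLE plus 1 μM unlabeled DAMGO. Ki values were derived by displacement.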

Test [3] has as its target T2, Mu-type opioid receptor (Cavia porcellus, UniProt P97266). As to the kind of experiment: Binding affinity against Opioid receptor mu 1 was measured in the guinea pig brain membranes using [3H]DAMGO as radioligand. The format is cell membranes, Membrane. The method, boiled down:
as §1

The target of test [4] is Delta-type opioid receptor (Mus musculus) (UniProt P32300). As to the kind of experiment: Binding affinity of compound was measured against Opioid receptor delta 1 in mouse vas deferens (MVD) smooth muscle preparation at 100 nM using DADLE as standard agonist. The method in brief: (§2)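 Electrically stimulated guinea pig ileal longitudinal muscle was used for μ agonists (M, DAMGO) and κ agonists (EK, U50488H). Mouse vas deferens was used for δ agonists (DADLE, DPDPE). Antagonist at 100 nM unless specified, preincubated 15 min. Agonist concentration-response curves were run without and then with antagonist in the same tissue, giving IC50s. Ke = [antagonist]/(IC50 ratio − 1).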
Chain of Delta-type opioid receptor (Mus musculus) (P32300 whole entry): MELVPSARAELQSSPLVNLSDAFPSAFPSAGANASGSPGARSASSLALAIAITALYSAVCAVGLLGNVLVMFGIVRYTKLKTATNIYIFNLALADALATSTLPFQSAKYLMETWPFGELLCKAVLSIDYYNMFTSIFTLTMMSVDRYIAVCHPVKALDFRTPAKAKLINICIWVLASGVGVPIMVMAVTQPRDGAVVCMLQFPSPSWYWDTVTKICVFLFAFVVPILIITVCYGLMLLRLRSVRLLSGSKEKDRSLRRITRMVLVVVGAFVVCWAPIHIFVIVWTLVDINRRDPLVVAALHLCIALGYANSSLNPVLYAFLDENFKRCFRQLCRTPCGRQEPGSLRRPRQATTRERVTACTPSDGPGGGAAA

Test [5] is described as follows: Compound was tested for antagonist activity against Opioid receptor delta 1 in mouse vas deferens (MVD) smooth muscle preparation at 100 nM using DADLE as agonist. The format is functional. The method in brief:
as §2

The target in test [6] is Mu-type opioid receptor (Cavia porcellus) (UniProt P97266). As to the kind of experiment: Binding affinity of compound was measured against Opioid receptor mu 1 on electrically stimulated guinea pig ileal longitudinal muscle myenteric plexus (GPI)at 100 nM preparation using M as agonist. The method in brief:
as §2

Test [7] deals with Kappa-type opioid receptor. The test can be described thus: Compound was tested for antagonist activity against kappa opioid receptor on electrically stimulated guinea pig ileal longitudinal muscle myenteric plexus (GPI) at 100 nM using EK as agonist ligand. The format is functional. The method, boiled down: as §2
For test [8], the target named is Mu-type opioid receptor (Homo sapiens) (UniProt P35372). As to the kind of experiment: Compound was tested for antagonist activity against mu opioid receptor on electrically stimulated guinea pig ileal longitudinal muscle myenteric plexus (GPI) at 100 nM using M as agonist ligand. The format is functional. The method, boiled down: as §2
Chain of Mu-type opioid receptor (Homo sapiens) (P35372 whole entry): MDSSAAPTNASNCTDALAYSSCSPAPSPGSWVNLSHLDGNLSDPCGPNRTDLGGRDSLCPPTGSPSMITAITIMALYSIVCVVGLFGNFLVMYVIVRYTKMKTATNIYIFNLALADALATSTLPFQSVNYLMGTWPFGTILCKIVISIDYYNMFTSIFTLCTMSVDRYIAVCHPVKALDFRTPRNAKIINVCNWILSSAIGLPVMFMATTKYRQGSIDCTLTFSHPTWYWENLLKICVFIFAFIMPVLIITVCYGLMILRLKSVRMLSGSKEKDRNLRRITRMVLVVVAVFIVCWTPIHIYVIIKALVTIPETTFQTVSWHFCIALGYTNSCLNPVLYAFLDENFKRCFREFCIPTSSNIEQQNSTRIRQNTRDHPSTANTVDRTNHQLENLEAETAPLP
Test [9] has as its target Mu-type opioid receptor (Cavia porcellus) (UniProt P97266). As to the kind of experiment: Maximal inhibition of compound was measured on guinea pig ileal longitudinal muscle (GPI) preparation at 1 uM concentration. The test is classed as functional, tissue-based. The settings on record: Muscle tissue. The method, boiled down:
(§3)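 Agonist activity at 1 μM on electrically stimulated guinea pig ileum and mouse vas deferens preparations. Maximal inhibition or stimulation was recorded, averaged over three determinations.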

In test [10] the target is Kappa-type opioid receptor (Cavia porcellus) (UniProt P41144). As to the kind of experiment: Binding affinity of compound was measured against Opioid receptor kappa 1 on electrically stimulated guinea pig ileal longitudinal muscle myenteric plexus (GPI) at 100 nM preparation using EK as agonist. The method in brief:
as §2

Test [11] concerns the target Delta-type opioid receptor (Mus musculus) (UniProt P32300). As to the kind of experiment: Maximal inhibition of compound was measured on Mouse vas deferens(MVD) preparation. The test is classed as functional. The method in brief: as §3
For test [12], the target named is Mu-type opioid receptor (Homo sapiens) (UniProt P35372). As to the kind of experiment: Compound was tested for antagonist activity against mu opioid receptor on electrically stimulated guinea pig ileal longitudinal muscle myenteric plexus (GPI) at 100 nM using M as agonist ligand. IC50. The test is classed as functional. The method in brief: as §2
Test [13] deals with Mus musculus. The test can be described thus: compound was tested for antagonism of the antinociceptive effect of EK opioid agonist, sc in mice in an acetic acid writhing assay in a treated group(icv with 100 nmol of 2.HCl in 5 microL of saline). The format is functional. The method in brief:
(§4)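 Mouse acetic acid writhing assay. Antagonist was given icv at 100 nmol in 5 μL saline, timed so its 60-min peak effect fell at the centre of the observation period. Agonists (M, EK, U50488H) were given sc at four dose levels to control and treated mice. ED50 ratio = treated ED50 / control ED50.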
(In general: Writhing tests count abdominal constrictions after an irritant is injected.)

Test [14] deals with Mus musculus. As to the kind of experiment: Compound was tested for antagonism of the antinociceptive effect of U-50, 488H opioid agonist, sc in mice in an acetic acid writhing assay in a treated group(icv with 100 nmol of 2.HCl in 5 microL of saline). The test is classed as functional. The method, boiled down:
as §4

The target of test [15] is T1, Kappa-type opioid receptor. The test can be described thus: (§5) Binding affinity of compound was measured against Opioid receptor kappa 1 on electrically stimulated guinea pig ileal longitudinal muscle myenteric plexus (GPI) at 100 nM preparation using U-50,488H as agonist. The method, boiled down: as §2
Test [16] deals with Mus musculus. As to the kind of experiment: Compound was tested for antagonism of the antinociceptive effect of U-50, 488H opioid agonist, sc in mice in an acetic acid writhing assay in a control group. The format is functional. The method, boiled down:
as §4

The target in test [17] is Mu-type opioid receptor (Homo sapiens) (UniProt P35372). The test can be described thus: Compound was tested for antagonist activity against mu opioid receptor on electrically stimulated guinea pig ileal longitudinal muscle myenteric plexus (GPI) at 100 nM using DAMGO as agonist ligand. The test is classed as functional. The method, boiled down: as §2
Test [18] concerns the target Kappa-type opioid receptor (Cavia porcellus) (UniProt P41144). The description is as §5. The method, boiled down: as §2
Test [19] concerns Mus musculus. As to the kind of experiment: Compound was tested for antagonism of the antinociceptive effect of EK opioid agonist, sc in mice in an acetic acid writhing assay in a control group. The test is classed as functional. The method in brief:
as §4

Test [20] deals with Delta-type opioid receptor (Mus musculus) (UniProt P32300). The test can be described thus: Binding affinity of compound was measured against Opioid receptor delta 1 in mouse vas deferens (MVD) smooth muscle preparation at 100 nM using DPDPE as standard agonist. The method, boiled down:
as §2

Test [21] has as its target Mu-type opioid receptor (Cavia porcellus) (UniProt P97266). The test can be described thus: (§6) Binding affinity of compound was measured against Opioid receptor mu 1 on electrically stimulated guinea pig ileal longitudinal muscle myenteric plexus (GPI)at 100 nM preparation using DAMGO as agonist. The method in brief: as §2
Test [22] deals with T2, Mu-type opioid receptor. The test is described as §6. The method in brief:
as §2

The subject of test [23] is Mus musculus. As to the kind of experiment: Compound was tested for antagonism of the antinociceptive effect of M opioid agonist, sc in mice in an acetic acid writhing assay in a control group. The format is functional. The method, boiled down:
as §4

The subject of test [24] is Mus musculus. As to the kind of experiment: Compound was tested for antagonism of the antinociceptive effect of M opioid agonist, sc in mice in an acetic acid writhing assay in a treated group(icv with 100 nmol of 2.HCl in 5 microL of saline). The test is classed as functional. The method, boiled down:
as §4

For test [25], the target named is Kappa-type opioid receptor (Homo sapiens) (UniProt P41145). The test can be described thus: Compound was tested for antagonist activity against kappa opioid receptor on electrically stimulated guinea pig ileal longitudinal muscle myenteric plexus (GPI) at 100 nM using U-50,488H as agonist ligand. The format is functional. The method, boiled down: as §2
Chain of Kappa-type opioid receptor (Homo sapiens) (P41145 whole entry): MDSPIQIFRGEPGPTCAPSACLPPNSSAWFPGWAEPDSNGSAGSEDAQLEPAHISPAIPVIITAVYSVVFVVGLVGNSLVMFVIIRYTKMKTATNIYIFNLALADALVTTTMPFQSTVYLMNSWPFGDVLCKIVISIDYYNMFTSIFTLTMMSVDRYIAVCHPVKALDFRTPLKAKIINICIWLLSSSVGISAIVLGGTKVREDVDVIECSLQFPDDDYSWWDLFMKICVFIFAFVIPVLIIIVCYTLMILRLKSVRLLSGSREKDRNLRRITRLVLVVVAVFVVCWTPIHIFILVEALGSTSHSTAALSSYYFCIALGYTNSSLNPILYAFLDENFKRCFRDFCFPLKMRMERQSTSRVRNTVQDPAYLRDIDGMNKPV

The values that follow come from ChEMBL document CHEMBL1125657 (J Med Chem, 1991).

Usually Ki stands for a measure of affinity in units of concentration, obtained from inhibition or displacement. Broadly, the ED50 is the dose that gives a 50% effect, or the effect in half of the subjects. Low values mean greater potency, high ones weaker potency.

T2 sequence (P97266 whole entry): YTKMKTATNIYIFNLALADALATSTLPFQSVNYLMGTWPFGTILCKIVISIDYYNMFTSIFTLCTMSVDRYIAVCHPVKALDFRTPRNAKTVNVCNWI
Chain of Mu-type opioid receptor (Cavia porcellus) (P97266 whole entry): as above
Chain of Kappa-type opioid receptor (Cavia porcellus) (P41144 whole entry): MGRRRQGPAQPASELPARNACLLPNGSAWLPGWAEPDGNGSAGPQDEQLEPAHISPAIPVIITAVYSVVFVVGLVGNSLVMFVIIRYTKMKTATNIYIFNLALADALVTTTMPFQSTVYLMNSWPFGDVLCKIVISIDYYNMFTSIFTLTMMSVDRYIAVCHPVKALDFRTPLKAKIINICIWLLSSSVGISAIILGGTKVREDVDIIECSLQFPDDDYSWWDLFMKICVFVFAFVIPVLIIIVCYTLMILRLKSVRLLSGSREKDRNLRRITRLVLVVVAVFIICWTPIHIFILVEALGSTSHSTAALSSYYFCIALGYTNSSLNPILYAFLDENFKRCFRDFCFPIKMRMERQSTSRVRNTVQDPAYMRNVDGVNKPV
T1 sequence (P41144 whole entry): as above
Chain of Opioid receptors; mu & kappa (Homo sapiens) (P35372 whole entry, looked up): as the sequence (P35372 whole entry) above
Chain of Opioid receptors; mu & kappa (Homo sapiens) (P41145 whole entry, looked up): as the sequence (P41145 whole entry) above

With `Cn1c2c(c3c1[C@@H]1Oc4c(O)ccc5c4[C@@]14CCN(CC1CC1)[C@H](C5)[C@]4(O)C3)C[C@@]1(O)[C@H]3Cc4ccc(O)c5c4[C@@]1(CCN3CC1CC1)[C@H]2O5` [BINALTORPHIMINE], in [1], the Ratio was 44. The figures for the Ki in [2] and in test [3] were 0.41 nM and 18 nM, respectively.
`Oc1ccc2c3c1O[C@H]1C4=C(C[C@@]5(O)[C@@H](C2)N(CC2CC2)CC[C@]315)C(c1ccccc1)C1=C(O4)[C@@H]2Oc3c(O)ccc4c3[C@@]23CCN(CC2CC2)[C@H](C4)[C@]3(O)C1`: the figures for the Ke in [4], in test [6] and in [10] were 36 nM, 39 nM and 2.6 nM, respectively. The Ratio was 3.8 in [5], 39 in test [7], 3.6 in [8] and 11 in [1]. For the same molecule, the Ki in test [2] was determined as 10 nM; in test [3] it was 29 nM. Also, the Activity in [9] is -24; in test [11] it was 9.
With `O=C1C(=Cc2ccccc2)C[C@@]2(O)[C@H]3Cc4ccc(O)c5c4[C@@]2(CCN3CC2CC2)[C@H]1O5`, the Ke in test [4] amounted to 2.9 nM; in test [6], 8.3 nM; in test [10] it was 100 nM. For the same molecule, the values for the Ratio in test [5], in test [7] and in test [12] were 35, 2 and 13.1, respectively. The figures for the Activity in test [9] and in test [11] were -8 and -35, respectively.
Regarding `Oc1ccc2c3c1O[C@H]1c4sc5c(c4C[C@@]4(O)[C@@H](C2)N(CC2CC2)CC[C@]314)C[C@@]1(O)[C@H]2Cc3ccc(O)c4c3[C@@]1(CCN2CC1CC1)[C@H]5O4`, the Ke is 33 nM in test [4]; 41 nM in test [6]; 3.1 nM in test [18]; above 556 nM in test [20]; above 103 nM in test [21]; 2.6 nM in [10]. The Ratio in [5] came to 4; in [7], 39; in test [17], 1.9; in test [12] it was 3.5; in [25], 33. Further, the ED50 in test [13] was 0.13 mg/kg; in test [14], 11.2 mg/kg; in test [16] it was 1.5 mg/kg; in [19], 0.038 mg/kg; in test [23], 0.91 mg/kg; in test [24], 5.4 mg/kg. The figures for the Ki in test [15] and in [22] were 1.4 nM and 189 nM, respectively. The results for the Activity in test [9] and in test [11] were -17 and -26, respectively.
Turning to `Oc1ccc2c3c1O[C@H]1c4[nH]c5c(c4C[C@@]4(O)[C@@H](C2)N(CC2CC2)CC[C@]314)C[C@@]1(O)[C@H]2Cc3ccc(O)c4c3[C@@]1(CCN2CC1CC1)[C@H]5O4` [NORBINALTORPHIMINE], the Ke came to 10.6 nM in test [4]; 14 nM in test [6]; 0.21 nM in test [18]; 22 nM in test [21]; 0.55 nM in test [10]. The Ki in test [15] turned out to be 0.26 nM; in test [22], 47 nM. For the same molecule, the Activity worked out at 14 in [9] and 16 in test [11].
In the case of `Oc1ccc2c3c1O[C@H]1C(SSC4=CC[C@@]5(O)[C@H]6Cc7ccc(O)c8c7[C@@]5(CCN6CC5CC5)[C@H]4O8)=CC[C@@]4(O)[C@@H](C2)N(CC2CC2)CC[C@]314`, the Ke amounted to 13.2 nM in test [4], 2.2 nM in test [6] and 3.5 nM in [10]. The values for the Ratio in [5], in test [7] and in test [12] were 8.6, 9.7 and 14.6, respectively. Besides, the Activity in test [9] turned out to be 40; in [11], 15.
